In ChEMBL document CHEMBL1149790, “Synthesis of some novel thiourea derivatives obtained from 5-[(4-aminophenoxy)methyl]-4-alkyl/aryl-2,4-dihydro-3H-1,2,4-triazole-3-thiones and evaluation as antiviral/anti-HIV and anti-tuberculosis agents” (Eur J Med Chem, 2008):
Converted amounts (≈) assume the structure as drawn.

Key:
Vero = assay: Cytotoxicity against african green monkey Vero cells; type: cell-based; details: chlorocebus sabaeus
Method in brief: (§1)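 Uninfected cell cultures exposed to test compounds alongside antiviral assays; minimum cytotoxic concentration (MCC) = concentration causing a microscopically detectable alteration of cell morphology.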

[1] = Cytotoxicity against human E6SM cells; type: cell-based; details: E6SM cells; method in brief: as §1
[2] = tested on: Human immunodeficiency virus 1; assay: Antiviral activity against HIV1 3B in human MT4 cells assessed as protection against virus-induced cytopathogenicity by MTT assay; type: functional, organism-based; design: Activity: concentration or dose not given beside the values; details: for IC50: Human immunodeficiency virus 1, 3B, MT4
Method in brief: (§2)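 MT-4 cells at 6 × 10⁵ cells/ml infected with HIV-1 IIIB or HIV-2 ROD at 100–300 CCID50; compounds in serial five-fold dilutions, triplicate mock- and virus-infected wells. MTT viability read at 540 and 690 nm after 5 days, median OD of three wells; EC50 = 50% protection from viral cytopathic effect.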

[3] = tested on: Human immunodeficiency virus 2; assay: Antiviral activity against HIV2 ROD in human MT4 cells assessed as protection against virus-induced cytopathogenicity by MTT assay; type: functional, organism-based; design: Activity: concentration or dose not given beside the values; details: for IC50: Human immunodeficiency virus 2, ROD, MT4; method in brief: as §2
[4] = Cytotoxicity against human HeLa cells; type: cell-based; method in brief: as §1
Punta Toro virus = assay: Antiviral activity against Punta Toro virus in african green monkey Vero cells assessed as reduction of virus-induced cytopathogenicity; type: functional
Method in brief: (§3)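 Confluent cell monolayers (E6SM, HEL, HeLa or Vero, per line) inoculated with 100 CCID50 virus; 1 h adsorption, residual virus removed, then incubated with compound at 400, 200, 100 … µg/ml. Cytopathicity scored once complete in untreated virus controls; MIC = concentration inhibiting virus-induced cytopathicity.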

Human alphaherpesvirus 2 [5] = assay: Antiviral activity against HSV2 G in human E6SM cells assessed as reduction of virus-induced cytopathogenicity; type: functional; details: Human alphaherpesvirus 2, G; method in brief: as §3
[6] = tested on: Mammalian orthoreovirus 1; assay: Antiviral activity against Reo virus 1 in african green monkey Vero cells assessed as reduction of virus-induced cytopathogenicity; type: functional; method in brief: as §3
Human alphaherpesvirus 1 [7] = assay: Antiviral activity against thymidine kinase deficient and acyclovir resistant HSV1 KOS in human HEL cells assessed as reduction of virus-induced cytopathogenicity; type: functional; details: Human alphaherpesvirus 1, KOS; method in brief: as §3
Coxsackievirus B4 [8] = assay: Antiviral activity against Coxsackie virus B4 in african green monkey Vero cells assessed as reduction of virus-induced cytopathogenicity; type: functional; details: Enterovirus B; method in brief: as §3
Human alphaherpesvirus 2 [9] = assay: Antiviral activity against HSV2 G in human HEL cells assessed as reduction of virus-induced cytopathogenicity; type: functional; details: Human alphaherpesvirus 2, G; method in brief: as §3
[10] = tested on: Respiratory syncytial virus; assay: Antiviral activity against respiratory syncytial virus in human HeLa cells assessed as inhibition of virus-induced cytopathogenicity; type: functional; method in brief: as §3
Human alphaherpesvirus 1 [11] = assay: Antiviral activity against HSV1 KOS in human E6SM cells assessed as reduction of virus-induced cytopathogenicity; type: functional; details: Human alphaherpesvirus 1, KOS; method in brief: as §3
Coxsackievirus B4 [12] = assay: Antiviral activity against Coxsackie virus B4 in human HeLa cells assessed as inhibition of virus-induced cytopathogenicity; type: functional; details: Enterovirus B; method in brief: as §3
Sindbis virus = assay: Antiviral activity against Sindbis virus in african green monkey Vero cells assessed as reduction of virus-induced cytopathogenicity; type: functional; method in brief: as §3
[13] = Cytotoxicity against human HEL cells assessed as alteration of cell morphology; type: cell-based; method in brief: as §1
[14] = tested on: Vesicular stomatitis virus; assay: Antiviral activity against in Vesicular stomatitis virus in human HEL cells assessed as reduction of virus-induced cytopathogenicity; type: functional; method in brief: as §3
Human alphaherpesvirus 1 [15] = assay: Antiviral activity against thymidine kinase deficient and acyclovir resistant HSV1 KOS in human E6SM cells assessed as reduction of virus-induced cytopathogenicity; type: functional; details: Human alphaherpesvirus 1, KOS; method in brief: as §3
[16] = tested on: Vesicular stomatitis virus; assay: Antiviral activity against in Vesicular stomatitis virus in human E6SM cells assessed as reduction of virus-induced cytopathogenicity; type: functional; method in brief: as §3
[17] = Cytotoxicity against human MT4 cells by MTT assay; type: cell-based
Method in brief: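 Mock-infected MT-4 cells (6 × 10⁵ cells/ml) with serial five-fold compound dilutions in triplicate; MTT reduction read at 540 and 690 nm after 5 days, median OD of three wells; CC50 = concentration reducing OD540 of mock-infected control by 50%.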

Human alphaherpesvirus 1 [18] = assay: Antiviral activity against HSV1 KOS in human HEL cells assessed as reduction of virus-induced cytopathogenicity; type: functional; details: Human alphaherpesvirus 1, KOS; method in brief: as §3
Human respirovirus 3 = assay: Antiviral activity against Parainfluenza 3 virus in african green monkey Vero cells assessed as reduction of virus-induced cytopathogenicity; type: functional; method in brief: as §3
[19] = tested on: Vesicular stomatitis virus; assay: Antiviral activity against vesicular stomatitis virus in human HeLa cells assessed as inhibition of virus-induced cytopathogenicity; type: functional; method in brief: as §3

Row | SMILES | Activity (Vero) | MCC [1] | MCC [4] | MIC (Punta Toro virus) | MIC (Human alphaherpesvirus 2 [5]) | MIC [6] | MIC (Human alphaherpesvirus 1 [7]) | MIC (Coxsackievirus B4 [8]) | MIC (Human alphaherpesvirus 2 [9]) | MIC [10] | MIC (Human alphaherpesvirus 1 [11]) | MIC (Coxsackievirus B4 [12]) | MIC (Sindbis virus) | MCC [13] | MIC [14] | MIC (Human alphaherpesvirus 1 [15]) | MIC [16] | MIC (Human alphaherpesvirus 1 [18]) | MIC (Human respirovirus 3) | MIC [19] | other results
1 | C=CCNC(=S)Nc1ccc(-c2n[nH]c(=S)n2CCCCCC)cc1 | >= 16 ug ml-1 | 80 µg/mL | 80 µg/mL | > 16 µg/mL | > 16 µg/mL | > 16 µg/mL | > 16 µg/mL | > 16 µg/mL | > 16 µg/mL | > 16 µg/mL | > 16 µg/mL | > 16 µg/mL | > 16 µg/mL | 80 µg/mL | > 16 µg/mL | > 16 µg/mL | > 16 µg/mL | > 16 µg/mL | > 16 µg/mL | > 16 µg/mL | Activity [2]: 4%; IC50 [2]: > 10.1 µg/mL; Activity [3]: 0%; IC50 [3]: > 10.1 µg/mL; CC50 [17]: 10.1 µg/mL (≈ 26.8 µM)
2 | CCCCCCNC(=S)Nc1ccc(-c2n[nH]c(=S)n2C)cc1 | 80 µg/mL | 400 µg/mL | 80 µg/mL | > 16 µg/mL | 48 µg/mL (≈ 137 µM) | > 16 µg/mL | 48 µg/mL (≈ 137 µM) | > 16 µg/mL | 48 µg/mL (≈ 137 µM) | > 16 µg/mL | 48 µg/mL (≈ 137 µM) | > 16 µg/mL | > 16 µg/mL | 400 µg/mL | > 80 µg/mL | 48 µg/mL (≈ 137 µM) | > 80 µg/mL | 48 µg/mL (≈ 137 µM) | > 16 µg/mL | > 16 µg/mL | Activity [2]: 8%; IC50 [2]: > 8.82 µg/mL; Activity [3]: 0%; IC50 [3]: > 8.82 µg/mL; CC50 [17]: 8.82 µg/mL (≈ 25.2 µM)
3 | S=C(Nc1ccccc1)Nc1ccc(-c2n[nH]c(=S)n2-c2ccccc2)cc1 | 80 µg/mL | ≥ 80 µg/mL | 80 µg/mL | > 16 µg/mL | > 80 µg/mL | > 16 µg/mL | > 80 µg/mL | > 16 µg/mL | > 80 µg/mL | > 80 µg/mL | > 80 µg/mL | > 80 µg/mL | > 16 µg/mL | ≥ 80 µg/mL | > 80 µg/mL | > 80 µg/mL | > 80 µg/mL | > 80 µg/mL | > 16 µg/mL | > 80 µg/mL | Activity [2]: 25%; IC50 [2]: > 28.6 µg/mL; Activity [3]: 0%; IC50 [3]: > 28.6 µg/mL; CC50 [17]: 28.6 µg/mL (≈ 70.8 µM)
4 | CNC(=S)Nc1ccc(-c2n[nH]c(=S)n2-c2ccccc2)cc1 | >= 80 ug ml-1 | 400 µg/mL | ≥ 400 µg/mL | > 80 µg/mL | > 80 µg/mL | > 80 µg/mL | 240 µg/mL (≈ 703 µM) | > 80 µg/mL | > 80 µg/mL | > 400 µg/mL | 240 µg/mL (≈ 703 µM) | > 400 µg/mL | > 80 µg/mL | 400 µg/mL | > 80 µg/mL | 240 µg/mL (≈ 703 µM) | > 80 µg/mL | 240 µg/mL (≈ 703 µM) | > 80 µg/mL | > 400 µg/mL | Activity [2]: 23.5%; IC50 [2]: > 94.4 µg/mL; Activity [3]: 0%; IC50 [3]: > 94.4 µg/mL; CC50 [17]: 94.4 µg/mL (≈ 276 µM)
5 | C=CCNC(=S)Nc1ccc(-c2n[nH]c(=S)n2-c2ccccc2)cc1 | >= 400 ug ml-1 | ≥ 80 µg/mL | ≥ 400 µg/mL | > 400 µg/mL | > 80 µg/mL | > 400 µg/mL | > 80 µg/mL | > 400 µg/mL | > 80 µg/mL | > 400 µg/mL | > 80 µg/mL | > 400 µg/mL | > 400 µg/mL | ≥ 80 µg/mL | > 80 µg/mL | > 80 µg/mL | > 80 µg/mL | > 80 µg/mL | > 400 µg/mL | > 400 µg/mL | Activity [2]: 13.5%; IC50 [2]: > 55.1 µg/mL; Activity [3]: 0%; IC50 [3]: > 55.1 µg/mL; CC50 [17]: 55.1 µg/mL (≈ 150 µM)
6 | CCCCCCNC(=S)Nc1ccc(-c2n[nH]c(=S)n2-c2ccccc2)cc1 | 400 µg/mL | ≥ 16 µg/mL | 400 µg/mL | > 80 µg/mL | > 16 µg/mL | > 80 µg/mL | > 16 µg/mL | > 80 µg/mL | > 16 µg/mL | > 80 µg/mL | > 16 µg/mL | > 80 µg/mL | > 80 µg/mL | ≥ 16 µg/mL | > 16 µg/mL | > 16 µg/mL | > 16 µg/mL | > 16 µg/mL | > 80 µg/mL | > 80 µg/mL | Activity [2]: 16%; IC50 [2]: > 3.99 µg/mL; Activity [3]: 3%; IC50 [3]: > 3.99 µg/mL; CC50 [17]: 3.99 µg/mL (≈ 9.69 µM)
7 | Nc1ncnc2c1ncn2C[C@H](O)CO [(S)-DHPA] | > 400 µg/mL |  | > 400 µg/mL | > 400 µg/mL |  | > 400 µg/mL |  | > 400 µg/mL |  | > 400 µg/mL |  | > 400 µg/mL | > 400 µg/mL |  |  |  |  |  | > 400 µg/mL | > 400 µg/mL | 
8 | NC(=O)c1ncn([C@@H]2O[C@H](CO)[C@@H](O)[C@H]2O)n1 [RIBAVIRIN] | > 400 µg/mL | > 400 µg/mL | > 400 µg/mL | 48 µg/mL (≈ 197 µM) | 48 µg/mL (≈ 197 µM) | 48 µg/mL (≈ 197 µM) | 48 µg/mL (≈ 197 µM) | > 400 µg/mL | 48 µg/mL (≈ 197 µM) | 9.6 µg/mL (≈ 39.3 µM) | 9.6 µg/mL (≈ 39.3 µM) | 240 µg/mL (≈ 983 µM) | 240 µg/mL (≈ 983 µM) | > 400 µg/mL | 240 µg/mL (≈ 983 µM) | 48 µg/mL (≈ 197 µM) | 240 µg/mL (≈ 983 µM) | 9.6 µg/mL (≈ 39.3 µM) | 48 µg/mL (≈ 197 µM) | 48 µg/mL (≈ 197 µM) | 
